Measurements taken from ChEMBL document CHEMBL1641462, “Synthesis and in vivo evaluation of ¹⁸F-fluoroethyl GF120918 and XR9576 as positron emission tomography probes for assessing the function of drug efflux transporters” (Bioorg Med Chem, 2011).
Active and inactive are the calls of the source.

Experiments:
Format in all cases: cell-based
Settings in all cases: 7.4 M; tested as the 18F-labelled form
[1] = Increase of P-glycoprotein-mediated intracellular drug uptake expressed in human MES-SA/Dx5 cells at 7.4 MBq/ml after 120 mins by gamma counting in presence of 10 uM of N-(4-(2-(1,2,3,4-tetrahydro-6,7-dimethoxy-2- isoquinolinyl)ethyl)phenyl)-9,10-dihydro-5-fluoroethoxy-9- oxo-4-acridine carboxamide
Method in brief: (§1)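 MES-SA/Dx5 doxorubicin-resistant human uterine sarcoma cells grown in McCoy's 5A + 10% FCS at 37 °C, 5% CO2; monolayers (10^5 cells/well) incubated 120 min with 7.4 MBq/ml [18F]-tracer ± 10 µM inhibitor. Washed five times in cold PBS, lysed in 0.2 M NaOH, gamma counted, normalized to protein (%ICD/mg). Percent increase vs untreated cells; triplicate.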

[2] = Increase of P-glycoprotein-mediated intracellular drug uptake expressed in human MES-SA/Dx5 cells at 7.4 MBq/ml after 120 mins by gamma counting in presence of 10 uM of quinoline-3-carboxylic acid [2-(4-{2-[7-(2-fluoroethoxy)- 6-methoxy-3,4-dihydro-1H-isoquinolin-2-yl]ethyl}phenylc arbamoyl)-4,5-dimethoxyphenyl]amide; method in brief: as §1
[3] = Increase of P-glycoprotein-mediated intracellular drug uptake expressed in human MES-SA/Dx5 cells at 7.4 MBq/ml after 120 mins by gamma counting in presence of 10 uM of XR9576; method in brief: as §1
[4] = Increase of P-glycoprotein-mediated intracellular drug uptake expressed in human MES-SA/Dx5 cells at 7.4 MBq/ml after 120 mins by gamma counting in presence of 10 uM of GF120918; method in brief: as §1

Measured: Drug uptake

COc1cc2c(cc1OC)CN(CCc1ccc(NC(=O)c3cccc4c(=O)c5cccc(OCCF)c5[nH]c34)cc1)CC2
active: [1] | [2] | [3] | [4]

COc1cc(NC(=O)c2cnc3ccccc3c2)c(C(=O)Nc2ccc(CCN3CCc4cc(OC)c(OCCF)cc4C3)cc2)cc1OC
active: [1] | [2] | [3] | [4]
